According to ChEMBL document CHEMBL1133720, “Structural studies on bioactive compounds. 32. Oxidation of tyrphostin protein tyrosine kinase inhibitors with hypervalent iodine reagents” (J Med Chem, 2000):

What was measured:
Cell line = assay: Inhibition of proliferation in NCI panel of 60 human cell lines (Range is 20-80 uM); type: functional
MCF7 [1] = assay: (§1) Inhibition of MCF-7 human breast tumor cell proliferation; type: functional, cell-based
Procedure, shortened: (§2)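 Seven-day MTT assay at 250-300 cells/well in RPMI 1640 with 10% FCS. After a 24-h drug-free attachment at 37 °C/5% CO₂, drug was added at 1 nM-100 µM (final DMSO <0.25%). MTT was added at a final 400 µg/mL for 4 h, formazan was dissolved in DMSO-glycine (4:1) and absorbance read at 550 nm. IC50 is the mean of at least three experiments.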

MCF7 [2] = assay: as §1; type: functional, cell-based; procedure, shortened: as §2; remark: listed apart in the source
MCF7 [3] = assay: Inhibition of TGF-alpha stimulated MCF-7 human breast tumor cell proliferation; type: functional, cell-based
Procedure, shortened: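 MCF-7 cells, 5 × 10³/well, were plated in phenol red-free RPMI 1640 with 5% charcoal-stripped FCS and allowed to attach overnight. Growth factor (IGF-I, IGF-II or TGF-α, as the line names) was then added together with drug. Cells grew a further 7 days, and viable cells were counted by MTT. IC50 is the mean of at least three experiments.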

MCF7 [4] = assay: Inhibition of MCF-7/adr human breast tumor cell proliferation; type: functional, cell-based; procedure, shortened: as §2
MDA-MB-231 = assay: Inhibition of MDA-231 human breast tumor cell proliferation; type: functional, cell-based
Procedure, shortened: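 MTT assay, 7-day continuous drug exposure. Cells seeded at 250-300 cells/well in RPMI 1640 with 10% FCS and penicillin/streptomycin, attached over 24 h drug-free at 37 °C/5% CO2. Drug range 1 nM-100 µM from DMSO stocks, final DMSO <0.25%. MTT 400 µg/mL final for 4 h, formazan dissolved in DMSO-glycine, absorbance 550 nm. IC50 is the mean of at least three experiments.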

SK-BR-3 = assay: Inhibition of SBBr3 human breast tumor cell proliferation; type: functional, cell-based; procedure, shortened: as §2
T47D = assay: Inhibition of T47D human breast tumor cell proliferation; type: functional, cell-based; procedure, shortened: as §2
ZR-75-1 = assay: Inhibition of ZR-75-1 human breast tumor cell proliferation; type: functional, cell-based; procedure, shortened: as §2
MDA-MB-468 = assay: Inhibition of MDA-468 human breast tumor cell proliferation; type: functional, cell-based; procedure, shortened: as §2
[5] = biological target: Receptor tyrosine-protein kinase erbB-2; assay: Inhibition of c-erbB2 receptor

How did the GI50 (Cell line) turn out when `COC1=C2C[C@@H](C)C[C@H](OC)[C@H](O)[C@@H](C)/C=C(\C)[C@H](OC(N)=O)[C@@H](OC)/C=C\C=C(/C)C(=O)NC(=CC1=O)C2=O` [GELDANAMYCIN] was run?
The GI50 was 0.327 µM.

How did the GI50 (Cell line) turn out when `COc1cc(C(C)=O)cc(-c2cc(C(C)=O)cc(OC)c2O)c1O` was run?
Its GI50 is 80 µM.

For `COc1cc(/C=C(\C#N)C(N)=O)cc(-c2cc(/C=C(\C#N)C(N)=O)cc(OC)c2O)c1O`, which GI50 (Cell line) is on record?
The GI50 was 80 µM.

What does the source list for `N#C/C(=C\c1ccc(O)cc1)c1ccccn1`?
IC50 (MCF7 [1]): 15 µM; IC50 (MCF7 [2]): 73.8 µM; IC50 (MCF7 [3]): 67.7 µM; IC50 (MCF7 [4]): 51.2 µM; IC50 (MDA-MB-231): 40.3 µM; IC50 (SK-BR-3): 7.8 µM; IC50 (T47D): 36.3 µM; IC50 (ZR-75-1): 48.5 µM; IC50 (MDA-MB-468): 0.45 µM

For `COC(=O)/C(C#N)=C/c1cc(OC)c(O)c(-c2cc(/C=C(\C#N)C(=O)OC)cc(OC)c2O)c1`, which GI50 (Cell line) is on record?
Its GI50 is 80 µM.

`COc1cc(/C=C(\C#N)C(N)=O)cc(Sc2nc3ccccc3s2)c1O` was tested. Which IC50 [5] did it give?
The IC50 was 0.35 µM.

For `COc1cc(/C=C(\C#N)c2ccccn2)ccc1O`, which IC50 (MCF7 [1]) is on record?
Its IC50 is 0.7 µM.

What about the IC50 (MCF7 [2]) of the same compound?
The IC50 was 2.7 µM.

What about the IC50 (MCF7 [3]) of the same compound?
Its IC50 is 2.3 µM.

What about the IC50 (MCF7 [4]) of the same compound?
Its IC50 is 52.8 µM.

And the IC50 (MDA-MB-231)?
Its IC50 is 51 µM.

What about the IC50 (SK-BR-3) of the same compound?
Its IC50 is 0.5 µM.

What about the IC50 (T47D) of the same compound?
The IC50 was 6 µM.

And the IC50 (ZR-75-1)?
The IC50 was 2.6 µM.

What about the IC50 (MDA-MB-468) of the same compound?
Its IC50 is 0.06 µM.

How did the GI50 (Cell line) turn out when `COC(=O)/C(C#N)=C/c1ccc(Oc2ccccc2)c(I)c1` was run?
Its GI50 is 80 µM.

For `COc1cc(/C=C(\C#N)c2ccccn2)cc(-c2cc(/C=C(\C#N)c3ccccn3)cc(OC)c2O)c1O`, which GI50 (Cell line) is on record?
The GI50 was 80 µM.

With `COc1cc(C=C(C#N)C#N)cc(-c2cc(C=C(C#N)C#N)cc(OC)c2O)c1O` as the compound, how does the GI50 (Cell line) read?
Its GI50 is 80 µM.

Which GI50 (Cell line) does the source give for `N#CC(C#N)=Cc1ccc(Oc2ccccc2)c(I)c1` here?
Its GI50 is 80 µM.

For `N#C/C(=C\c1ccc(Oc2ccccc2)c(I)c1)C(N)=O`, which GI50 (Cell line) is on record?
Its GI50 is 80 µM.

What does the source list for `N#C/C(=C\c1ccc(Oc2ccccc2)c(I)c1)c1ccccn1`?
IC50 (MCF7 [1]): 20 µM; IC50 (MCF7 [2]): 41.8 µM; IC50 (MCF7 [3]): 41 µM; IC50 (MCF7 [4]): 25.2 µM; IC50 (MDA-MB-231): 39.8 µM; IC50 (SK-BR-3): 6.5 µM; IC50 (T47D): 48.7 µM; IC50 (ZR-75-1): 24.7 µM; IC50 (MDA-MB-468): 0.3 µM

For `N#C/C(=C\c1ccc(Oc2ccccc2)c(I)c1)C(=O)NCCCc1ccccc1`, which GI50 (Cell line) is on record?
The GI50 was 80 µM.

Which GI50 (Cell line) does the source give for `CCOc1cc(C=C(C#N)C#N)cc(-c2cc(C=C(C#N)C#N)cc(OCC)c2O)c1O` here?
The GI50 was 80 µM.

How did the GI50 (Cell line) turn out when `COc1cc(C=O)cc(-c2cc(C=O)cc(OC)c2O)c1O` was run?
Its GI50 is 80 µM.

Which GI50 (Cell line) does the source give for `COC(=O)c1cc(OC)c(O)c(-c2cc(C(=O)OC)cc(OC)c2O)c1` here?
The GI50 was 80 µM.
